As usually defined, the IC50 is the point on the concentration scale where inhibition reaches its midpoint.

The record followed here is ChEMBL document CHEMBL1152619, “Synthesis and structure-activity relationships of dehydroaltenusin derivatives as selective DNA polymerase alpha inhibitors” (Bioorg Med Chem, 2009).

The nature of test [1]: Selectivity index, ratio of IC50 for rat DNA polymerase beta to IC50 for calf thymus DNA polymerase alpha.
A short description of test [2]: Inhibition of calf thymus DNA polymerase alpha by [3H]dTTP incorporation assay. The arrangement: species or system Bos taurus. An outline of the steps: (§1)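 Enzymes: pol α immunoaffinity-purified from calf thymus; pol β purified from a recombinant rat pol β expression plasmid. Template-primer was poly(dA)/oligo(dT)12–18 (A/T = 2/1) with [³H]-dTTP as substrate. Inhibitor–enzyme premix was added to standard reaction mixture and incubated for 60 min at 37 °C. Remaining activity was expressed relative to the no-inhibitor control (100%).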

The target in test [3] is DNA polymerase beta (Rattus norvegicus, UniProt P06766). Briefly: Inhibition of rat DNA polymerase beta by [3H]dTTP incorporation assay. The essentials:
as §1

Test [4] has as its target Myosin light chain kinase, smooth muscle (Homo sapiens, UniProt Q15746). In words: Inhibition of MLCK.
The species named for test [5] is Bos taurus. Briefly: Inhibition of calf thymus DNA polymerase alpha assessed as complete inhibition of enzyme activity at 4 uM by [3H]dTTP incorporation assay.

Structures are written as SMILES. Calls of active or inactive are those of the source. The rule behind the calls is not given here.

Sequence of Myosin light chain kinase, smooth muscle (Q15746 whole entry): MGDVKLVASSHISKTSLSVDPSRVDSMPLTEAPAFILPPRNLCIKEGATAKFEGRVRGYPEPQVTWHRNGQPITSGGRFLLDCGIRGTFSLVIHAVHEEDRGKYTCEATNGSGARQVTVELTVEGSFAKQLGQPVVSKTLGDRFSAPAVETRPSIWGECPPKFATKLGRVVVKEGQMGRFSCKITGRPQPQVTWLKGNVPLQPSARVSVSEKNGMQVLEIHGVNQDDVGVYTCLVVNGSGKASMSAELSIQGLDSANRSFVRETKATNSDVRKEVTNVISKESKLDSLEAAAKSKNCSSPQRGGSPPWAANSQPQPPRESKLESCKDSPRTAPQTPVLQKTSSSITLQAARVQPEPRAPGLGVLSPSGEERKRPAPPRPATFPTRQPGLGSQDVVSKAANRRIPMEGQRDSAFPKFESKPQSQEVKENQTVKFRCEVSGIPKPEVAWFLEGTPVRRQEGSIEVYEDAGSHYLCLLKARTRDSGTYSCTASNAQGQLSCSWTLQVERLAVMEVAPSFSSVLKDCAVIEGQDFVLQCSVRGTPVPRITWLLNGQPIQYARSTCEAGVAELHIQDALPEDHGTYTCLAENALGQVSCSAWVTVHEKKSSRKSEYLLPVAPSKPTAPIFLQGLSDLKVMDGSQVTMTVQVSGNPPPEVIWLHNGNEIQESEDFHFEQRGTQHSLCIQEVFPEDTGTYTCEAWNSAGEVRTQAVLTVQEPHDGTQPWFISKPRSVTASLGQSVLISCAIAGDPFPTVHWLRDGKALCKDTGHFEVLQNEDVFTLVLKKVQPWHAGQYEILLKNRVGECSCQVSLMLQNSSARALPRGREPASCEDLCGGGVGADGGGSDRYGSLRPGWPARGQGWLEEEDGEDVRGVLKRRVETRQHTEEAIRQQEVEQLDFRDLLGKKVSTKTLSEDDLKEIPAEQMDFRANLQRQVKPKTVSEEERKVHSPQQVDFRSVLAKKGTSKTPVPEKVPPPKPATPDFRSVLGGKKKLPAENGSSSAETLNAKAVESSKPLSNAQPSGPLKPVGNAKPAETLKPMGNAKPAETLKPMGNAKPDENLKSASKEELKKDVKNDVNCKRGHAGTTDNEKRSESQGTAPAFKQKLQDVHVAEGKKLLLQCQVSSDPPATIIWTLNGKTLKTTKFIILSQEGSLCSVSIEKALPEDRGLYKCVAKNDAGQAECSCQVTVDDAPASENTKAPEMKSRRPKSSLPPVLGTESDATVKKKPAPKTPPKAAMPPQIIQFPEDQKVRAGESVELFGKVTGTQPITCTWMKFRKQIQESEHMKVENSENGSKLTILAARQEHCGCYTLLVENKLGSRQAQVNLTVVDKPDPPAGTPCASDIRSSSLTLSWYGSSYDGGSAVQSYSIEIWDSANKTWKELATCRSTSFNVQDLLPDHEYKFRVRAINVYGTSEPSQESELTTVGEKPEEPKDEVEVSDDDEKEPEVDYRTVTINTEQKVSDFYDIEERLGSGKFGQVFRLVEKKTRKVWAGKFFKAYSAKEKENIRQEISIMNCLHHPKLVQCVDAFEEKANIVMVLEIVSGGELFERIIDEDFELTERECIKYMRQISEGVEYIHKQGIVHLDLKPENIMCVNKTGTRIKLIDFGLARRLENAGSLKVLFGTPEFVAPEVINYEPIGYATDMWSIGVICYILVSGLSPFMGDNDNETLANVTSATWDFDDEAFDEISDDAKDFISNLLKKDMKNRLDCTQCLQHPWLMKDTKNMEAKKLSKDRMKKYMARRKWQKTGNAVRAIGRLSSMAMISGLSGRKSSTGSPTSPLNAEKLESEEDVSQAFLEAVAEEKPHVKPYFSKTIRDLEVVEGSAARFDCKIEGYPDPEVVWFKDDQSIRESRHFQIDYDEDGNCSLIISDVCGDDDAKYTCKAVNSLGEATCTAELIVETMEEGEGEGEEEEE

As to `CC12C=C(O)C(=O)C=C1c1cccc(O)c1C(=O)O2` (stereo not given), the Ratio IC50 in test [1] was found to be 371. The IC50 entry was “Dose-dependent effect” in test [2], 0.24 µM in test [2] (read-out: IC50) and 89 µM in test [3].
Consider `COc1cc(O)c2c(c1)C1=CC(=O)C(O)=CC1(C)OC2=O` (stereo not given) [DEHYDROALTENUSIN], for which the half-maximal inhibitory concentration (IC50) is 0.69 µM in test [4], “Dose-dependent effect” in test [2], 0.68 µM in test [2] (read-out: IC50) and 64 µM in test [3]. In addition, the Ratio IC50 in test [1] was 94.1. The outcome in test [5] was Active.
As to `CC12C=CC(=O)C=C1c1cccc(O)c1C(=O)O2` (stereo not given), the IC50 in test [2] (read-out: IC50) is more than 200 µM.
Turning to `CCCOc1cc(O)c2c(c1)C1=CC(=O)C(O)=CC1(C)OC2=O` (stereo not given), the Ratio IC50 in test [1] amounted to 194. Further, the IC50 result was “Dose-dependent effect” in test [2], 0.18 µM in test [2] (read-out: IC50) and 35 µM in test [3].
On to `COc1cc(O)c2c(=O)oc3cc(O)c(O)cc3c2c1`, for which, in test [2] (read-out: IC50), the IC50 is more than 200 µM.
`COc1cc(O)c2c(=O)oc3cc(OCc4ccccc4)c(OCc4ccccc4)cc3c2c1`: the IC50 in test [2] (read-out: IC50) is more than 200 µM.
`COc1cc(O)c2c(c1)C1=CC(=O)C=CC1(C)OC2=O` (stereo not given): the IC50 in test [2] (read-out: IC50) was more than 200 µM.
Turning to `CCCCCCOc1cc(O)c2c(c1)C1=CC(=O)C(O)=CC1(C)OC2=O` (stereo not given), in test [1], the Ratio IC50 is 267. Further, the IC50 result in test [2] was “Dose-dependent effect”; in test [2] (read-out: IC50), 0.09 µM; in test [3] it was 24 µM.
On to `CC12C=C(O)C(=O)C=C1c1cc(O)cc(O)c1C(=O)O2` (stereo not given) [DESMETHYLDEHYDROALTENUSIN], for which the Ratio IC50 in test [1] came to 142. The concentration for half-maximal inhibition (IC50) result is “Dose-dependent effect” in test [2], 0.89 µM in test [2] (read-out: IC50) and 126 µM in test [3].
`CCCCCCCCCCCCOc1cc(O)c2c(c1)C1=CC(=O)C(O)=CC1(C)OC2=O` (stereo not given): in test [1], the Ratio IC50 worked out at 183. Further, the half-maximal inhibitory concentration (IC50) result in test [2] was “Dose-dependent effect”; in test [2] (read-out: IC50) it was 0.06 µM; in test [3], 11 µM.
